Consider 6 compounds from publication PMC9057237 (RSC Advances, 2020).

Some results are limits rather than exact numbers.

The nature of one data set: MTT cell viability assay. It counts as cell-based, rat. As to conditions: rat, RBL-2H3 cells. The method in brief: (§1)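 Cells grown in DMEM with 10% FBS, penicillin (100 U mL−1) and streptomycin (100 μg mL−1) at 37 °C under humidified 5% CO2. Pure compounds tested at 1 to 400 μM; viability read by MTT assay. Mean, n = 3, relative to untreated (DMSO) control.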
Data set [1] has as its system human neutrophils. Description: Superoxide anion generation in fMLF/cytochalasin B-induced human neutrophils. Format: cell-based. As to conditions: for IC50: read-out: Superoxide anion generation IC50. In a few lines: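 Human neutrophils taken from venous blood of healthy volunteers aged 20–30 years. Superoxide from activated cells measured as ferricytochrome c reduction. Pure compounds tested at 0.3–10 μM. Mean ± S.E.M., n = 3–6, vs 0.1% DMSO control; IC50 is the concentration giving 50% inhibition.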

Data set [2] has as its system human neutrophils. Description: Elastase release in fMLF/cytochalasin B-induced human neutrophils. Format: cell-based. The note with it: for inhibition at 10 µM / IC50: Homo sapiens, Neutrophil; for inhibition at 10 µM: read-out: Elastase release % Inhibition; for IC50: read-out: Elastase release IC50. In a few lines:
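Neutrophils isolated from venous blood of healthy adult volunteers aged 20–30 years. Release from activated cells measured with MeO-Suc-Ala-Ala-Pro-Val-p-nitroanilide as elastase substrate. Pure compounds tested at 0.3–10 μM. LY294002 as positive control. Mean ± S.E.M., n = 3–6, vs 0.1% DMSO control; IC50 is the concentration giving 50% inhibition.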

The next data set deals with T1, neutrophil elastase (NE) (Homo sapiens, UniProt P08246).
T1 sequence (P08246 30-247 limits assumed): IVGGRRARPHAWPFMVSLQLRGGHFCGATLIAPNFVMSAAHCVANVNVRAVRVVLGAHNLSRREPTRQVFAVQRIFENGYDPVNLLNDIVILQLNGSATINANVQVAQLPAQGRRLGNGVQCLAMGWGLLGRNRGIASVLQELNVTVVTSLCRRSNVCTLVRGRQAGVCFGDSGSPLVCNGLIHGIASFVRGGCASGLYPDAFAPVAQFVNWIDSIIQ
Description: Cell-free elastase enzymatic activity assay. Format: biochemical. The note with it: read-out: Inhibition of elastase enzyme activity. The method in brief: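 Neutrophils (6 × 10^5 cells per mL) preheated 5 min at 37 °C with CaCl2 (1 mM), primed with CB (1.5 μg mL−1) for 2 min, then fMLF (0.1 μM) to release elastase. Cell-free supernatant taken after centrifugation (1000g, 5 min, 4 °C), warmed to 37 °C and given test compound (10 μM) or DMSO for 2 min. MeO-Suc-Ala-Ala-Pro-Val-p-nitroanilide (100 μM) added for 10 min; A405 read. Mean ± S.E.M., n = 4; t-test.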

The test system of another data set is SARS-CoV-2 M^pro. As to conditions: read-out: M^pro inhibition IC50; cited from earlier work.
The test system of data set [3] is human neutrophil elastase. As to conditions: read-out: Human neutrophil elastase IC50; previous study; cited from earlier work.
Data set [4] has as its system RBL-2H3 cells. Description: MTT cell viability assay. As to conditions: 100 μM; MTT. It counts as cell-based, rat. The method in brief: as §1
Data set [5] concerns RBL-2H3 cells. Description: Antigen-induced degranulation. The note with it: for % Inhibition of antigen-induced degranulation: mean ± SEM. It counts as cell-based, rat.
In data set [6] the test system is RBL-2H3 cells. Description: A23187-induced degranulation. It counts as cell-based, rat. As to conditions: mean ± S.E.M.
The mark [7] stands for this setting: Homo sapiens, Neutrophil, read-out: Superoxide anion generation % Inhibition.
The mark [8] stands for this setting: at 10 μM, fMLF/CB-induced human neutrophils, mean ± S.E.M.

For the compound `CN1CCCC(n2nc(Cc3ccc(Cl)cc3)c3ccccc3c2=O)CC1` (stereo not drawn) [Azelastine, reference compound], the viability at 20 µM in “MTT cell viability assay” was > 90%.

On to `COc1cc(O)c2c(=O)c(OC)c(-c3ccc(O)cc3)oc2c1` [Compound 7, kumatakenin], for which the inhibition at 10 µM is 24.1 ± 2.75% in the data set with human neutrophils [1] (setting [7]), 22.9 ± 4.29% with human neutrophils [2] and 20.3 to 27.1% at neutrophil elastase (NE). In addition, the IC50 in the data set with human neutrophils [1] (Homo sapiens, Neutrophil) is > 10 µM; in the data set with human neutrophils [2], > 10 µM. Also, the viability at 100 µM in “MTT cell viability assay” was > 90%.

As for `COc1cc(O)c2c(=O)c(OC)c(-c3ccc(O)c(OC)c3)oc2c1` [Compound 9, pachypodol], the inhibition at 10 µM was 67.5 ± 4.55% in the data set with human neutrophils [1] (setting [7]), 31.6 ± 5.02% with human neutrophils [2] and 20.3 to 27.1% on neutrophil elastase (NE). The IC50 is 6.07 ± 0.65 µM in the data set on human neutrophils [1] (Homo sapiens, Neutrophil) and > 10 µM in the data set with human neutrophils [2]. Moreover, the viability at 100 µM in the data set “MTT cell viability assay” was > 90%.

`O=c1c(-c2ccc(O)cc2)coc2cc(O)cc(O)c12` [Genistein, reference compound]: in the data set with human neutrophils [1] (setting [7]), the inhibition at 3 µM is 67%. Besides, the IC50 in the data set on human neutrophils [1] (Homo sapiens, Neutrophil) is 1.52 ± 0.17 µM. Further, in the data set on human neutrophils [2], the inhibition at 10 µM stood at 31.6 ± 7.29% and the IC50 amounted to 16.3 ± 4.26 µM.

Regarding `O=c1cc(-c2ccc(O)c(-c3c(O)cc(O)c4c(=O)cc(-c5ccc(O)cc5)oc34)c2)oc2cc(O)cc(O)c12` [amentoflavone], in the data set with SARS-CoV-2 M^pro, the IC50 was 8.3 µM.

For penduletin [Compound 8], the IC50 was 65.4 µM in data set [3] and 3.8 µM with RBL-2H3 cells [5] (read-out: Antigen-induced degranulation IC50). Besides, the “Superoxide anion generation % Inhibition” value with human neutrophils [1] (setting [8]) was found to be 73.76 ± 5.24%. For the same compound, the “% Viability, RBL-2H3” value with RBL-2H3 cells [4] is >90%. For the same compound, the figures for the “% Inhibition of antigen-induced degranulation” value in the data set on RBL-2H3 cells [5] (1 μM) and with RBL-2H3 cells [5] (10 μM) were 33.9 ± 8.6 % and 85.8 ± 5.1 %, respectively. Further, the “Elastase release % Inhibition” value with human neutrophils [2] (setting [8]) amounted to 33.00 ± 7.94%. The “% Inhibition of A23187-induced degranulation” value in the data set with RBL-2H3 cells [6] (1 μM) is recorded as 4.8 ± 3.9%; in the data set with RBL-2H3 cells [6] (10 μM), 25.1 ± 7.3%.

A word on the viability: it is the share of living cells, or the viability signal relative to a control.
